{"data": "Measurements collected from several papers", "KDR": "Vascular endothelial growth factor receptor 2 (KDR, Homo sapiens, UniProt P35968)", "PADI1": "Protein-arginine deiminase type-1 (PADI1, Homo sapiens, UniProt Q9ULC6)", "CDK16": "Cyclin-dependent kinase 16 (CDK16, Homo sapiens, UniProt Q00536)", "ATAD2 bromodomain": "ATPase family AAA domain-containing protein 2, bromodomain (ATAD2, Homo sapiens, UniProt Q6PL18)"}
{"Structure (SMILES)": "COc1ccc(C=NNC(=O)c2sc(Nc3ccccc3)c(C(=O)Nc3ccc(OC)cc3)c2NC(C)=O)cc1", "target": "KDR", "test": "enzyme activity, inhibitor", "setting": "10 nM", "measurement": "remaining activity", "result": "96%"}
{"Structure (SMILES)": "CC(C)(C)n1nnc([C@H](CCCNC(=N)CCl)NC(=O)c2ccc(-c3ccccc3)cc2)n1", "target": "PADI1", "test": "enzyme activity, inhibitor", "measurement": "kinact/KI", "result": "46.2 M⁻¹ s⁻¹"}
{"Structure (SMILES)": "CC1(C)NC(=O)c2[nH]c3c(Cl)c(Cl)ccc3c2C1C#N (stereo not drawn)", "target": "CDK16", "test": "thermal stability, DSF", "setting": "10 µM", "measurement": "ΔTm", "result": "0.4 °C"}
{"Structure (SMILES)": "Cc1ccc(C(=O)Nc2ccc(CN3CCN(C)CC3)c(C(F)(F)F)c2)cc1C#Cc1cnc2cccnn12", "target": "Phosphatidylinositol 4,5-bisphosphate 3-kinase catalytic subunit alpha isoform (PIK3CA, Homo sapiens, UniProt P42336, H1047L)", "test": "enzyme activity, inhibitor", "setting": "23.5 nM", "measurement": "remaining activity", "result": "70%"}
{"Structure (SMILES)": "NC(=O)[C@H](CCCN=C(N)N)NC(=O)c1ccccc1", "target": "PADI1", "test": "enzyme activity, substrate", "measurement": "Km", "result": "160 µM"}
{"Structure (SMILES)": "CN(C)C1CCN(CC#Cc2nn(C3CCCC3)c3nc(NCc4ccccc4)ncc23)C1 (stereo not drawn)", "target": "cGMP-dependent protein kinase 2 (PRKG2, Homo sapiens, UniProt Q13237)", "test": "enzyme activity, inhibitor, FRET", "setting": "0.1 µM", "measurement": "inhibition", "result": "7%"}
{"Structure (SMILES)": "CC(C)(C)n1nnc([C@H](CCCNC(=N)CCl)NC(=O)c2ccccc2C(=O)O)n1", "target": "PADI1", "test": "enzyme activity, inhibitor", "measurement": "kinact/KI", "result": "2700 M⁻¹ s⁻¹"}
{"Structure (SMILES)": "COc1ccc(NC(=O)c2c(Nc3ccccc3)sc(C(=O)NN=Cc3ccc(Cl)cc3)c2NC(C)=O)cc1", "target": "KDR", "test": "enzyme activity, inhibitor", "setting": "0.1 µM", "measurement": "remaining activity", "result": "88.3%"}
{"Structure (SMILES)": "Cc1ccc(C(=O)NCc2ccsc2)cc1C#Cc1cn(C(C)C)c2ncnc(N)c12", "target": "[Pyruvate dehydrogenase (acetyl-transferring)] kinase isozyme 2, mitochondrial (PDK2, Homo sapiens, UniProt Q15119)", "test": "enzyme activity, inhibitor", "setting": "1 µM", "measurement": "activity vs control", "result": "91%"}
{"Structure (SMILES)": "C[S+]([O-])c1ccc(-c2nc(-c3ccncc3)c(-c3ccc(F)cc3)[nH]2)cc1 (stereo not drawn)", "target": "ATAD2 bromodomain", "test": "thermal stability, DSF", "setting": "10 µM", "measurement": "ΔTm", "result": "-1.47 °C"}
{"Structure (SMILES)": "COc1ccc(NC(=O)c2c(Nc3ccccc3)sc(C#N)c2NC(=O)CNc2ccc(Cl)cc2)cc1", "target": "KDR", "test": "enzyme activity, inhibitor", "setting": "1 µM", "measurement": "remaining activity", "result": "41.1%"}
{"Structure (SMILES)": "NCCCC[C@H](NC(=O)[C@@H]1CCCN1C(=O)[C@@H]1CSSC[C@H](NC(=O)CNC(=O)CNC(=O)CN)C(=O)N[C@@H](Cc2ccc(O)cc2)C(=O)N[C@@H](Cc2ccccc2)C(=O)N[C@@H](CCC(N)=O)C(=O)N[C@@H](CC(N)=O)C(=O)N1)C(=O)NCC(N)=O", "target": "Vasopressin V1a receptor (AVPR1A, Homo sapiens, UniProt P37288)", "test": "calcium signal, agonist", "system": "CHO-S", "measurement": "Emax", "result": "41%"}
{"Structure (SMILES)": "COc1ccc(NC(=O)c2c(Nc3ccccc3)sc(C#N)c2NC(=O)CNc2ccc(Br)cc2)cc1", "target": "KDR", "test": "enzyme activity, inhibitor", "setting": "10 nM", "measurement": "remaining activity", "result": "93%"}
{"Structure (SMILES)": "CC(C)(C)n1nnc([C@H](CCCNC(=N)CCl)NC(=O)c2ccccc2)n1", "target": "PADI1", "test": "enzyme activity, inhibitor", "measurement": "kinact/KI", "result": "52.4 M⁻¹ s⁻¹"}
{"Structure (SMILES)": "Nc1ncnc2occ(-c3ccc(NC(=O)Nc4cc(C(F)(F)F)ccc4F)cc3)c12", "target": "1-phosphatidylinositol 3-phosphate 5-kinase (PIKFYVE, Homo sapiens, UniProt Q9Y2I7)", "test": "cell-free assay", "setting": "20 µM", "measurement": "remaining signal", "result": "19%"}
{"Structure (SMILES)": "N=C(CCl)NCCC[C@H](NC(=O)c1ccccc1C(=O)O)c1nn[nH]n1", "target": "PADI1", "test": "enzyme activity, inhibitor", "measurement": "kinact/KI", "result": "1370 M⁻¹ s⁻¹"}
{"Structure (SMILES)": "COc1ccc(NC(=O)c2c(Nc3ccccc3)sc(C(=O)NN=Cc3ccc(OC)c(O)c3)c2NC(C)=O)cc1", "target": "KDR", "test": "enzyme activity, inhibitor", "setting": "1 µM", "measurement": "remaining activity", "result": "63.2%"}
{"Structure (SMILES)": "N=C(CF)NCCC[C@H](NC(=O)c1ccccc1C(=O)O)c1nn[nH]n1", "target": "PADI1", "test": "enzyme activity, inhibitor", "measurement": "kinact/KI", "result": "1360 M⁻¹ s⁻¹"}
{"Structure (SMILES)": "CCC1(CC)NC(=O)c2c(c3ccc(Cl)c(Cl)c3n2C)C1C#N (stereo not drawn)", "target": "CDK16", "test": "thermal stability, DSF", "setting": "10 µM", "measurement": "ΔTm", "result": "0.3 °C"}
{"Structure (SMILES)": "COc1ccc(NC(=O)c2c(Nc3ccccc3)sc(C#N)c2NC(=O)CNc2ccc([N+](=O)[O-])cc2)cc1", "target": "KDR", "test": "enzyme activity, inhibitor", "setting": "100 µM", "measurement": "remaining activity", "result": "68.8%"}
{"Structure (SMILES)": "Cc1cnc(Nc2ccc(OCCN3CCCC3)cc2)nc1Nc1cccc(S(=O)(=O)NC(C)(C)C)c1", "target": "ATAD2 bromodomain", "test": "thermal stability, DSF", "setting": "10 µM", "measurement": "ΔTm", "result": "-0.25 °C"}
{"Structure (SMILES)": "NS(=O)(=O)c1ccc(Nc2nc(-c3ccc(F)cc3)c3ccccc3n2)cc1", "target": "ATPase family AAA domain-containing protein 2 (ATAD2, Homo sapiens, UniProt Q6PL18)", "test": "binding, competition with immobilised ligand", "setting": "1 µM", "measurement": "remaining binding", "result": "85%"}
{"Structure (SMILES)": "COc1ccc(NC(=O)c2c(Nc3ccccc3)sc(C(=O)NN=Cc3cc(OC)c(OC)c(OC)c3)c2NC(C)=O)cc1", "target": "KDR", "test": "enzyme activity, inhibitor", "setting": "0.1 µM", "measurement": "remaining activity", "result": "95.4%"}
{"Structure (SMILES)": "N=C(CF)NCCC[C@H](NC(=O)c1ccc(-c2ccccc2)cc1)c1nn[nH]n1", "target": "PADI1", "test": "enzyme activity, inhibitor", "measurement": "kinact/KI", "result": "13.7 M⁻¹ s⁻¹"}
